Experimental findings from ChEMBL document CHEMBL1133528, “Syntheses of 4'-C-ethynyl-beta-D-arabino- and 4'-C-ethynyl-2'-deoxy-beta-D-ribo-pentofuranosylpyrimidines and -purines and evaluation of their anti-HIV activity” (J Med Chem, 2000) are described below.

The test system of one assay is MT4. The assay can be described thus: Tested in vitro against MT-4 cells using MTT assay. It is filed as functional. Particulars: Homo sapiens. The procedure, abridged: (§1)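 MT-4 cells (2 × 10⁴/mL) infected with 100 TCID₅₀ HIV-1_LAI, grown with drug dilution series 7 days at 37 °C. MTT added, 2 h at 37 °C, formazan dissolved in acidified 2-propanol with 4% Triton X-100, absorbance at 570 nm. Triplicates. EC₅₀ is concentration suppressing HIV-1 replication by 50%. SI calculated as CC₅₀/EC₅₀.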
(In general: Tetrazolium assays rely on reduction of a dye to a coloured formazan, in cell work by metabolically active cells.)

The target in assay [1] is Human immunodeficiency virus type 1 reverse transcriptase (Human immunodeficiency virus 1) (UniProt Q72547). The assay can be described thus: Selectivity index expressed as CC50/EC50. It is filed as functional. The gist of the method: as §1
Assay [2] relates to HeLa. The assay can be described thus: (§2) Tested in vitro against HIV-1 104pre from HeLa-CD4-[…]-beta gal-cells using MAGI assay. Type of assay: functional, cell-based. Particulars: Homo sapiens. The gist of the method:
(§3)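 HeLa-CD4-LTR-β-gal indicator cells seeded at 10⁴ cells/well, cultured 24 h, then exposed to HIV-1_104pre at 30 TCID₅₀ for 2 h at 37 °C. Drug series added 2 h before or 2 h after virus, kept present without washing. At 48 h cells fixed (1% formaldehyde, 0.2% glutaraldehyde in PBS), X-Gal stained, blue infected cells counted under microscope.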

Assay [3] concerns HeLa. Described as §2. Type of assay: functional, cell-based, human immunodefficiency virus type 1. Particulars: Homo sapiens. The procedure, abridged: as §3

Bounds are passed on as bounds.

In general, CC50 refers to the concentration giving 50% cytotoxicity. High values mean lower toxicity to the cells, low ones greater toxicity to the cells. A word on the EC50: it is the concentration needed to bring the measured effect to its halfway point. A high value points to a less potent agent. Regarding `C#C[C@]1(CO)O[C@@H](n2cnc3c(N)nc(N)nc32)C[C@@H]1O`, it took 820 nM to reach half-maximal cytotoxicity in the assay on MT4 (CC50). Moreover, the SI in assay [1] was found to be 2730. In addition, the midpoint of the response with HeLa [2], the EC50, lay at 1.9 nM.

`C#C[C@]1(CO)O[C@@H](n2cc(Br)c(=O)[nH]c2=O)C[C@@H]1O`: the CC50 in the assay with MT4 is > 100000 nM. The SI in assay [1] is > 44.

For the molecule `C#C[C@]1(CO)O[C@@H](n2cc(Cl)c(N)nc2=O)C[C@@H]1O`, in the assay with MT4, the cytotoxic concentration (CC50) was > 100000 nM.

`C#C[C@]1(CO)O[C@@H](n2cc(F)c(=O)[nH]c2=O)C[C@@H]1O` showed a half-maximal cytotoxic concentration (CC50) with MT4 of 3400 nM.

For `C#C[C@]1(CO)O[C@@H](n2cc(Br)c(N)nc2=O)C[C@@H]1O`, in the assay with MT4, the CC50 is > 100000 nM.

As for `C#C[C@]1(CO)O[C@@H](n2cc(C)c(=O)[nH]c2=O)C[C@@H]1O`, the half-maximal cytotoxic concentration (CC50) with MT4 was > 380000 nM. Also, in assay [1], the SI was > 623. The molecule further came in with a concentration giving a half-maximal response (EC50) in the assay with HeLa [2] of 400 nM.

`C#C[C@]1(CO)O[C@@H](n2cnc3c(O)ncnc32)C[C@@H]1O` came in with a CC50 in the assay on MT4 of 216000 nM. In assay [1], this molecule yielded an SI of 14.4. For the same molecule, a half-maximal response in the assay on HeLa [2] (EC50) required 830 nM.

Take `Cc1cn([C@H]2C[C@H](N=[N+]=[N-])[C@@H](CO)O2)c(=O)[nH]c1=O` [ZIDOVUDINE]: the CC50 in the assay on MT4 is > 100000 nM. For the same molecule, the SI in assay [1] is > 2630. Besides, a half-maximal response in the assay on HeLa [2] (EC50) required 2 nM.

Turning to `C#C[C@]1(CO)O[C@@H](n2cnc3c(N)ncnc32)C[C@@H]1O`, the half-maximal cytotoxic concentration (CC50) in the assay with MT4 amounted to 11700 nM. The SI in assay [1] is 975. Besides, the midpoint of the response with HeLa [2], the EC50, lay at 6.8 nM.

Turning to `C#C[C@]1(CO)O[C@@H](n2cnc3cncnc32)C[C@@H]1O`, the half-maximal cytotoxic concentration (CC50) in the assay on MT4 was > 380000 nM. Also, the SI in assay [1] is > 3.2. Also, the EC50 with HeLa [2] stood at 132000 nM.

With `C#C[C@]1(CO)O[C@@H](n2cc(I)c(N)nc2=O)C[C@@H]1O`, the cytotoxic concentration (CC50) in the assay with MT4 is > 100000 nM.

As for `C#C[C@]1(CO)O[C@@H](n2cc(CC)c(=O)[nH]c2=O)C[C@@H]1O`, the cytotoxic concentration (CC50) in the assay with MT4 is > 360000 nM.

Turning to `C#C[C@]1(CO)O[C@@H](n2cc(F)c(N)nc2=O)C[C@@H]1O`, the CC50 with MT4 was > 100000 nM. The SI in assay [1] was > 3330. In the assay with HeLa [2], the EC50 stood at 2 nM.

In the assay on MT4, `C#C[C@]1(CO)O[C@@H](n2cc(Cl)c(=O)[nH]c2=O)C[C@@H]1O` showed a cytotoxic concentration (CC50) of 81700 nM. Besides, the SI in assay [1] stood at 13.6.

As to `C#C[C@]1(CO)O[C@@H](n2ccc(=O)[nH]c2=O)C[C@@H]1O`, the cytotoxic concentration (CC50) in the assay with MT4 is > 100000 nM.

Turning to `C#C[C@]1(CO)O[C@@H](n2cc(I)c(=O)[nH]c2=O)C[C@@H]1O`, the 50% cytotoxic concentration (CC50) in the assay on MT4 is > 260000 nM. In assay [1], the SI was > 765. Also, the EC50 with HeLa [2] turned out to be 360 nM.

In assay [1], `C#C[C@]1(CO)O[C@@H](n2ccc(N)nc2=O)C[C@@H]1O` showed an SI of 192. In addition, the concentration giving a half-maximal response (EC50) with HeLa [2] was found to be 0.96 nM.

On to `C#C[C@]1(CO)O[C@@H](n2cc(C)c(N)nc2=O)C[C@@H]1O`, for which it took 700 nM to reach half-maximal cytotoxicity in the assay on MT4 (CC50). The same molecule registered an SI in assay [1] of 63. Also, a half-maximal response in the assay with HeLa [2] (EC50) required 5.7 nM.

Regarding `C#C[C@]1(CO)O[C@@H](n2cnc3c(=O)[nH]c(N)nc32)C[C@@H]1O`, the EC50 with HeLa [3] was 7.1 nM. The CC50 with MT4 is 1500 nM. Further, in assay [1], the SI amounted to 1070.
